Source: ChEMBL document CHEMBL3352144, “Cytotoxic Spliceostatins from Burkholderia sp. and Their Semisynthetic Analogues” (J Nat Prod, 2014)

Tests used:
NCI-H1975 = assay: Cytotoxicity against human NCI-H1975 cells after 4 days by MTS/cell proliferation assay; assay type: functional, cell-based; conditions: NCI-H1975, 96 h
Summary of the method: (§1)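 Cells seeded in 96-well plates and dosed next day with 10 concentrations in 3-fold serial dilution, in duplicate. Incubated 4 days at 37 °C/5% CO2. Viability read by MTS or CellTiter-Glo luminescence. IC50 from four-parameter logistic fit.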

NCI-N87 = assay: Cytotoxicity against human NCI-N87 cells after 4 days by MTS/cell proliferation assay; assay type: functional, cell-based; conditions: NCI-N87, 96 h; summary of the method: as §1
MDA-MB-468 = assay: Cytotoxicity against human MDA-MB-468 cells after 4 days by MTS/cell proliferation assay; assay type: functional, cell-based; conditions: MDA-MB-468, 96 h; summary of the method: as §1
BT-474 = assay: Cytotoxicity against human BT474 cells after 4 days by MTS/cell proliferation assay; assay type: functional, cell-based; conditions: BT-474, 96 h; summary of the method: as §1
[1] = Cytotoxicity against human MDA-MB-DYT2 cells after 4 days by MTS/cell proliferation assay; assay type: functional, cell-based; conditions: 96 h; summary of the method: as §1
[2] = 1-Octanol-buffer partition coefficient, log D of the compound at pH 7.4 by shake flask method; assay type: physicochemical
Summary of the method: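 Shake-flask partition: 10 mM DMSO stock added to 1-octanol/pH 7.4 phosphate buffer (1:1, mutually presaturated), mixed 15 min at room temperature, centrifuged 1006g 10 min to split phases. Each phase was sampled, diluted and quantified by LC-MS/MS. Run in duplicate, typical CV ~20%.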

`C=C1C[C@@H](CC(=O)O)O[C@H](/C=C/C(C)=C/C[C@@H]2O[C@H](C)[C@H](NC(=O)/C=C\[C@H](C)OC(C)=O)C[C@@H]2C)[C@H]1O` gave an IC50 (NCI-H1975) of 950 nM.
For `CC(=O)O[C@H]1C(=O)[C@@]2(C)[C@H]([C@H](OC(=O)c3ccccc3)[C@]3(O)C[C@H](OC(=O)[C@H](O)[C@@H](NC(=O)c4ccccc4)c4ccccc4)C(C)=C1C3(C)C)[C@]1(OC(C)=O)CO[C@@H]1C[C@@H]2O` [PACLITAXEL], the IC50 (NCI-N87) was 7.53 nM, the IC50 (MDA-MB-468) was 7.17 nM and the IC50 (NCI-H1975) was 7.94 nM. It also gave an IC50 (BT-474) of 8.36 nM and an IC50 [1] of 6.08 nM.
Molecule `CC(=O)O[C@@H](C)/C=C\C(=O)N[C@@H]1C[C@H](C)[C@H](C/C=C(C)/C=C/[C@@H]2CC(C)=CC(=O)O2)O[C@@H]1C` has an IC50 (NCI-N87) of 3.67 nM, an IC50 (MDA-MB-468) of 1.56 nM and an IC50 (BT-474) of 3.72 nM. The IC50 [1] was 4.16 nM.
`CC(=O)O[C@@H](C)/C=C\C(=O)N[C@@H]1C[C@H](C)[C@H](C/C=C(C)/C=C/[C@@H]2C[C@](O)(CCl)C[C@@H](CC(=O)O)O2)O[C@@H]1C` gave an IC50 (NCI-N87) of 0.641 nM, an IC50 (MDA-MB-468) of 1.35 nM and an IC50 (BT-474) of 1.85 nM.
In the case of `CC(=O)O[C@@H](C)/C=C\C(=O)N[C@@H]1C[C@H](C)[C@H](C/C=C(C)/C=C/[C@H]2O[C@@H]3CC(=O)O[C@@](CCl)(C3)[C@@H]2O)O[C@@H]1C`, the IC50 (NCI-N87) is reported as over 100 nM, the IC50 (MDA-MB-468) is reported as over 100 nM and the IC50 [1] is reported as over 100 nM.
With `CCCNC(=O)C[C@@H]1C[C@@]2(CO2)[C@H](O)[C@@H](/C=C/C(C)=C/C[C@@H]2O[C@H](C)[C@H](NC(=O)/C=C\[C@H](C)OC(C)=O)C[C@@H]2C)O1` the logD [2] was 2.21, the IC50 (NCI-N87) was 0.64 nM and the IC50 (MDA-MB-468) was 0.11 nM. It also gave an IC50 (NCI-H1975) of 0.28 nM, an IC50 (BT-474) of 0.19 nM and an IC50 [1] of 0.29 nM.
`C=C1C[C@@H](CC(=O)O)O[C@H](/C=C/C(C)=C/C[C@@H]2O[C@H](C)[C@H](NC(=O)/C=C\[C@H](C)OC(C)=O)C[C@@H]2C)C1` gave an IC50 (NCI-H1975) of 30 nM.
With `CC(=O)O[C@@H](C)/C=C\C(=O)N[C@@H]1C[C@H](C)[C@H](C/C=C(C)/C=C/[C@@H]2C[C@](O)(CCl)C[C@@H](CC(=O)OC[C@@]3(O)[C@H](O)[C@@H](/C=C/C(C)=C/C[C@@H]4O[C@H](C)[C@H](NC(=O)/C=C\[C@H](C)OC(C)=O)C[C@@H]4C)O[C@](C)(O)[C@@H]3O)O2)O[C@@H]1C` the IC50 (NCI-N87) was 1.86 nM, the IC50 (BT-474) was 3.82 nM and the IC50 [1] was 3.07 nM.
Molecule `CC(=O)O[C@@H](C)/C=C\C(=O)N[C@@H]1C[C@H](C)[C@H](C/C=C(C)/C=C/[C@@H]2C[C@]3(CO3)C[C@@H](CC(=O)O)O2)O[C@@H]1C` has a logD [2] of 0.077, an IC50 (NCI-N87) of 2 nM and an IC50 (MDA-MB-468) of 3.4 nM. The IC50 (NCI-H1975) was 3.6 nM, the IC50 (BT-474) was 4.8 nM and the IC50 [1] was 9.1 nM.
For `CCCNC(=O)C[C@@H]1C[C@@]2(CO2)C[C@@H](/C=C/C(C)=C/C[C@@H]2O[C@H](C)[C@H](NC(=O)/C=C\[C@H](C)OC(C)=O)C[C@@H]2C)O1`, the logD [2] was 3.72, the IC50 (NCI-N87) was 6 nM and the IC50 (MDA-MB-468) was 1.7 nM. It also gave an IC50 (NCI-H1975) of 2.4 nM and an IC50 (BT-474) of 2.5 nM.
`CC(=O)O[C@@H](C)/C=C\C(=O)N[C@@H]1C[C@H](C)[C@H](C/C=C(C)/C=C/[C@H]2O[C@H](CC(=O)O)C[C@@](O)(CCl)[C@@H]2O)O[C@@H]1C` [THAILANSTATIN B] gave an IC50 (NCI-N87) of over 100 nM, an IC50 (MDA-MB-468) of over 100 nM and an IC50 (BT-474) of over 100 nM.
Molecule `CC(=O)O[C@@H](C)/C=C\C(=O)N[C@@H]1C[C@H](C)[C@H](C/C=C(C)/C=C/[C@H]2O[C@H](CC(=O)O)C[C@@]3(CO3)[C@@H]2O)O[C@@H]1C` [THAILANSTATIN A] has a logD [2] of -0.658, an IC50 (NCI-N87) of 59 nM and an IC50 (MDA-MB-468) of 142 nM. It also gave an IC50 (NCI-H1975) of 320 nM, an IC50 (BT-474) of 145 nM and an IC50 [1] of 161 nM.
`CC(=O)O[C@@H](C)/C=C\C(=O)N[C@@H]1C[C@H](C)[C@H](C/C=C(C)/C=C/C(=O)O)O[C@@H]1C` showed an IC50 (NCI-N87) of over 100 nM, an IC50 (BT-474) of over 100 nM and an IC50 [1] of over 100 nM.
In the case of `COC(=O)C[C@@H]1C[C@@]2(CO2)[C@H](O)[C@@H](/C=C/C(C)=C/C[C@@H]2O[C@H](C)[C@H](NC(=O)/C=C\[C@H](C)OC(C)=O)C[C@@H]2C)O1`, the logD [2] is reported as 2.23, the IC50 (NCI-N87) is reported as 0.78 nM and the IC50 (BT-474) is reported as 0.88 nM. It also gave an IC50 [1] of 1.25 nM.
